From ChEMBL document CHEMBL4004831, “Naphthalene diimide-polyamine hybrids as antiproliferative agents: Focus on the architecture of the polyamine chains” (Eur J Med Chem, 2017)
Converted amounts (≈) assume the structure as drawn. The source made the active and inactive calls. No cut-off for these calls is given here.

Legend:
[1] = tested on: MOLT-4; assay: Growth inhibition of human MOLT4 cells incubated for 48 hrs by sulforhodamine B assay; assay type: functional; conditions: MOLT-4, 48 h
[2] = tested on: KM12; assay: Growth inhibition of human KM12 cells incubated for 48 hrs by sulforhodamine B assay; assay type: functional; conditions: KM12, 48 h
[3] = tested on: HT-29; assay: Growth inhibition of human HT-29 cells incubated for 48 hrs by sulforhodamine B assay; assay type: functional; conditions: HT-29, 48 h
[4] = tested on: NCI-H522; assay: Growth inhibition of human NCI-H522 cells incubated for 48 hrs by sulforhodamine B assay; assay type: functional; conditions: NCI-H522, 48 h
[5] = tested on: Malme-3M; assay: Growth inhibition of human MALME-3M cells incubated for 48 hrs by sulforhodamine B assay; assay type: functional
[6] = tested on: SF-539; assay: Growth inhibition of human SF539 cells incubated for 48 hrs by sulforhodamine B assay; assay type: functional; conditions: SF-539, 48 h
[7] = tested on: HOP-62; assay: Growth inhibition of human HOP62 cells incubated for 48 hrs by sulforhodamine B assay; assay type: functional; conditions: HOP-62, 48 h
[8] = tested on: UACC-62; assay: Growth inhibition of human UACC62 cells incubated for 48 hrs by sulforhodamine B assay; assay type: functional; conditions: UACC-62, 48 h
[9] = tested on: EKVX; assay: Growth inhibition of human EKVX cells incubated for 48 hrs by sulforhodamine B assay; assay type: functional
[10] = tested on: HL-60; assay: Growth inhibition of human HL60 cells incubated for 48 hrs by sulforhodamine B assay; assay type: functional; conditions: HL-60, 48 h
[11] = tested on: K562; assay: Growth inhibition of human K562 cells incubated for 48 hrs by sulforhodamine B assay; assay type: functional; conditions: K562, 48 h
[12] = tested on: A549; assay: Growth inhibition of human A549/ATCC cells incubated for 48 hrs by sulforhodamine B assay; assay type: functional; conditions: A549, 48 h
[13] = tested on: SNB-19; assay: Growth inhibition of human SNB19 cells incubated for 48 hrs by sulforhodamine B assay; assay type: functional; conditions: SNB-19, 48 h
[14] = tested on: NCI-H23; assay: Growth inhibition of human NCI-H23 cells incubated for 48 hrs by sulforhodamine B assay; assay type: functional; conditions: NCI-H23, 48 h
[15] = tested on: HCT-15; assay: Growth inhibition of human HCT15 cells incubated for 48 hrs by sulforhodamine B assay; assay type: functional; conditions: HCT-15, 48 h
[16] = tested on: SK-MEL-5; assay: Growth inhibition of human SK-MEL-5 cells incubated for 48 hrs by sulforhodamine B assay; assay type: functional; conditions: SK-MEL-5, 48 h
[17] = tested on: CCRF-CEM; assay: Growth inhibition of human CCRF-CEM cells incubated for 48 hrs by sulforhodamine B assay; assay type: functional
[18] = target: DNA topoisomerase 2-alpha (Homo sapiens, UniProt P11388); assay: Inhibition of human topoisomerase-2alpha-mediated relaxation of supercoiled pBR322 DNA after 1 hr by ethidium bromide staining based agarose gel electrophoresis
DNA topoisomerase 2-alpha, sequence (P11388 whole entry): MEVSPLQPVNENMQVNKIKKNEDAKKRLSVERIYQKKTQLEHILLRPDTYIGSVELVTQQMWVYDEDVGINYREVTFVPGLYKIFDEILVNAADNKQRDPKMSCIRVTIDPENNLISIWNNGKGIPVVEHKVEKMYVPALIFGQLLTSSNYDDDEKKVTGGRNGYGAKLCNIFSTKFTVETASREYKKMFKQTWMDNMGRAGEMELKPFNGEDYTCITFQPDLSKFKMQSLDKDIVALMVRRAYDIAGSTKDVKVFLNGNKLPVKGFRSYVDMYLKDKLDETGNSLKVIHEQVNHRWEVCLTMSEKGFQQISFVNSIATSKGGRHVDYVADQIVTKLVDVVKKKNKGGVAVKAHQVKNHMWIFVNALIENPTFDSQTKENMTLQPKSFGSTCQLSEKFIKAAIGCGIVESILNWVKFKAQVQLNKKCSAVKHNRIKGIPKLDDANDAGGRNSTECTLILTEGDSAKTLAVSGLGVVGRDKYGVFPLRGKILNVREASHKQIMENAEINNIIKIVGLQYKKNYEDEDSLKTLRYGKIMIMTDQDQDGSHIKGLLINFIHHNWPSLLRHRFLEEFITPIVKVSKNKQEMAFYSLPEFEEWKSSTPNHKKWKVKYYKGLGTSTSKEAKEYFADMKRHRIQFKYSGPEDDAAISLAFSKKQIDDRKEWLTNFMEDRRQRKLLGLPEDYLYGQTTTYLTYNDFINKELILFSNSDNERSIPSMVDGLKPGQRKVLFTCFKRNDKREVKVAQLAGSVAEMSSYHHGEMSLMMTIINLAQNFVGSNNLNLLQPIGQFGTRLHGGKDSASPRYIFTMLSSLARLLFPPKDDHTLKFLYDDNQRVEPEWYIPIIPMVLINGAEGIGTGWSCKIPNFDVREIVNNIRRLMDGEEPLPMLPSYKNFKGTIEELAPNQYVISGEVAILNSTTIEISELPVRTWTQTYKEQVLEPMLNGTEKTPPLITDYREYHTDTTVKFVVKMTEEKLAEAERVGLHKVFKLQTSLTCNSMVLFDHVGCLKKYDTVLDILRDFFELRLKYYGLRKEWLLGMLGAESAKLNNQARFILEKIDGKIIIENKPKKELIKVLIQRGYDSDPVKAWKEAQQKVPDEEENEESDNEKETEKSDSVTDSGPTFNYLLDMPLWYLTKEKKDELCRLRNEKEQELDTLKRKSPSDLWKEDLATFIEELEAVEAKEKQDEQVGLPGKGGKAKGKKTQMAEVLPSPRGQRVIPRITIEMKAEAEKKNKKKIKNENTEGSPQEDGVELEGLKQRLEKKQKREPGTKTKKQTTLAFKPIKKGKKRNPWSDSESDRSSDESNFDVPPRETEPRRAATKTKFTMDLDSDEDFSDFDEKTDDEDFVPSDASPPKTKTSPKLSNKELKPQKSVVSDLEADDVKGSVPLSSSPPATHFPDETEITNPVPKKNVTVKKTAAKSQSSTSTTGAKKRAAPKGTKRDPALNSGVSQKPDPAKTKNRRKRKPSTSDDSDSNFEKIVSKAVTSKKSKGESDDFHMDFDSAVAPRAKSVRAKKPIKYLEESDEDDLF
In short: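 Supercoiled pBR322 was incubated with compound (0.5–100) and 1 U human topoisomerase IIα in enzyme buffer for 1 h at 37 °C. Reactions were stopped with Tris/EDTA/NaCl loading buffer (pH 8.0) and run on 1% agarose in TAE with 0.1% SDS (4.9 V/cm, 90 min), then stained with ethidium bromide. IC50 is the concentration reducing relaxation activity by 50%.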

[19] = tested on: COLO 205; assay: Growth inhibition of human COLO205 cells incubated for 48 hrs by sulforhodamine B assay; assay type: functional; conditions: COLO 205, 48 h
[20] = tested on: Thermus aquaticus; assay: Inhibition of Thermus aquaticus DNA polymerase-mediated amplification of fragment of pBR322 by PCR
In short: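 PCR amplification of a pBR322 fragment by Taq polymerase with increasing compound (0.25–40) for 25 cycles: 94 °C, 58 °C and 72 °C, 30 s each. Products were run on 2% agarose in 0.5X TBE (4.2 V/cm, 1.5 h) and stained with ethidium bromide. IC50 is the concentration halving activity; MIC is the lowest concentration that suppresses activity.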

[21] = tested on: Jurkat; assay: Cell cycle arrest in human Jurkat T cells assessed as accumulation at G2/M phase at 3.2 uM after 24 hrs by propidium iodide staining based flow cytometry (reference value: 17.1 to 20.8%); assay type: functional
[22] = tested on: Escherichia coli; assay: Binding affinity to Escherichia coli supercoiled pBR322 DNA assessed as DNA intercalation up to 100 uM by agarose gel electrophoresis
In short: (§1)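 Supercoiled pBR322 mixed with ligand (0–100 µM) in 10 mM Tris, 50 mM KCl with no enzyme, then run on agarose gel. Shift in electrophoretic mobility was read as intercalation/binding.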

[23] = tested on: Jurkat; assay: Induction of apoptosis in human Jurkat T cells assessed as PARP cleavage at 3.2 uM after 24 hrs by flow cytometry (reference value: 4.8%); assay type: functional
[24] = target: Telomerase reverse transcriptase (Homo sapiens) (UniProt O14746); assay: Inhibition of telomerase activity in human HeLa cells using 5'AATCCGTCGAGCAGAGTT3' as substrate after 30 mins by Sybr green1 staining based TRAP-PCR method; assay type: cell-based
Telomerase reverse transcriptase (Homo sapiens), sequence (O14746 whole entry): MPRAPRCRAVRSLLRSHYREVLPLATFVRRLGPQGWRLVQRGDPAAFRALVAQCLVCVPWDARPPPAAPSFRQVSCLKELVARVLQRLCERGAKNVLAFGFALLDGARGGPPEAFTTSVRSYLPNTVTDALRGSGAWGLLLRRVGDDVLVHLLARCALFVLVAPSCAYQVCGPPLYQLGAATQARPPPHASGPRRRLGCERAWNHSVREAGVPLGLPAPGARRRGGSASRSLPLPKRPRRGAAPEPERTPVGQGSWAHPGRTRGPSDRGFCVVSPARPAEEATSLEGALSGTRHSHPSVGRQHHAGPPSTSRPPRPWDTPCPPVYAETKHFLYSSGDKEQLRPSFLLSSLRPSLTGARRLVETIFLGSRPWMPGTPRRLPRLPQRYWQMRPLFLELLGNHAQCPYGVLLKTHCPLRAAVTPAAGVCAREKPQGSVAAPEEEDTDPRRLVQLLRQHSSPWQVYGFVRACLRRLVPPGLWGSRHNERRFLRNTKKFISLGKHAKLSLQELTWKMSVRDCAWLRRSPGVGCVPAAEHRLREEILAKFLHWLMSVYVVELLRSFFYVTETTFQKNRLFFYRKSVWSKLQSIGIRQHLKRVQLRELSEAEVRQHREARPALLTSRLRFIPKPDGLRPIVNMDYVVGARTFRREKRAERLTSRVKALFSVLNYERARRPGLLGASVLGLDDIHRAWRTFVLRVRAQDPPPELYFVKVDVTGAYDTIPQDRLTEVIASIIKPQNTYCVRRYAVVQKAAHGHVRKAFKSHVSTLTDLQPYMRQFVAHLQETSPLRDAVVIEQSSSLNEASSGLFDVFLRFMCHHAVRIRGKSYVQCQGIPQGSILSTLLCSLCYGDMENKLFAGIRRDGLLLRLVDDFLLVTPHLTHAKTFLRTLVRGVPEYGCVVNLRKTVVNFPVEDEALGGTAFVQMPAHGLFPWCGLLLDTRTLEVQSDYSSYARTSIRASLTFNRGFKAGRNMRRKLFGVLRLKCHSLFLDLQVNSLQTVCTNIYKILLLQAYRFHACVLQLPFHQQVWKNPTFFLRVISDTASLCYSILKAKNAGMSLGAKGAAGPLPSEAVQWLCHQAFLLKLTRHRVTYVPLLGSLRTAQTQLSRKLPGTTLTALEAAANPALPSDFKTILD

[25] = tested on: Jurkat; assay: Cell cycle arrest in human Jurkat T cells assessed as accumulation at G0/G1 phase at 3.2 uM after 24 hrs by propidium iodide staining based flow cytometry (reference value: 62.7 to 68.6%); assay type: functional
[26] = tested on: Jurkat; assay: Induction of apoptosis in human Jurkat T cells at 6.4 uM after 24 hrs by annexin V-phycoerythrin/7-AAD staining based flow cytometry (reference value: 5.8 to 6.6%); assay type: functional
[27] = tested on: Escherichia coli; assay: Binding affinity to Escherichia coli supercoiled pBR322 DNA up to 100 uM by agarose gel electrophoresis; in short: as §1

Compound | GI50 [1] [nM] | GI50 [3] [nM] | GI50 [4] [nM] | GI50 [10] [nM] | GI50 [11] [nM] | GI50 [12] [nM] | GI50 [14] [nM] | GI50 [15] [nM] | GI50 [16] [nM] | GI50 [17] [nM] | IC50 [18] [nM] | GI50 [19] [nM] | MIC [20] [µM] | GI50 [2] [nM] | GI50 [5] [nM] | GI50 [6] [nM] | GI50 [7] [nM] | GI50 [8] [nM] | GI50 [9] [nM] | GI50 [13] [nM] | also measured
COc1ccccc1CNCCCN1C(=O)c2ccc3c4c(ccc(c24)C1=O)C(=O)N(CCCNCCNCCCN)C3=O | 173 | 2070 | 1220 | 254 | 324 | 3010 | 1720 | 12200 | 1570 | 317 | – | – | – | 3250 | 1610 | 2880 | 2460 | 1680 | 4170 | 2180 | –
COc1ccccc1CNCCCN1C(=O)c2ccc3c4c(ccc(c24)C1=O)C(=O)N(CCCOCCCCOCCCN)C3=O | 546 | 402 | 919 | 810 | 494 | 1220 | 605 | 550 | 288 | 550 | 5500 | 233 | 1 (≈ 0.631 µg/mL) | 1270 | 248 | 1680 | 2660 | 742 | 1180 | 1530 | –
COc1ccccc1CNCCCN1C(=O)c2ccc3c4c(ccc(c24)C1=O)C(=O)N(CCCN)C3=O | 433 | 1310 | 1570 | 1560 | 1090 | 1760 | 1340 | 1410 | 246 | 433 | – | 570 | – | 1620 | 366 | 1300 | 1240 | 369 | – | 1510 | –
CNCCCNCCCN1C(=O)c2ccc3c4c(ccc(c24)C1=O)C(=O)N(CCCNCc1ccccc1OC)C3=O | 534 | 381 | 1230 | 2000 | 408 | 577 | 1260 | 2360 | 1100 | 465 | – | 498 | – | 1180 | 633 | 782 | 1240 | 1520 | – | 1680 | –
COc1ccccc1CNCCCN1C(=O)c2ccc3c4c(ccc(c24)C1=O)C(=O)N(CCCNCCCN)C3=O | 194 | 160 | 572 | 812 | 264 | 148 | 318 | 887 | 484 | 193 | 1500 | 457 | 0.25 (≈ 0.139 µg/mL) | 705 | 393 | 968 | 466 | 655 | 1020 | 702 | Activity [21]: 27.8%; Activity [22]: Active; Activity [23]: 7.2%; inhibition [24]: inactive; Activity [25]: 56.1%; Activity [26]: 14.5%
COc1ccccc1CNCCCN1C(=O)c2ccc3c4c(ccc(c24)C1=O)C(=O)N(CCCCNCCCN)C3=O | 939 | 998 | 1460 | 1060 | 1900 | 1580 | 747 | 4460 | 730 | 700 | 7000 | 690 | 0.5 (≈ 0.286 µg/mL) | 2550 | 984 | 1680 | 2980 | 1100 | 2060 | 1320 | inhibition [24]: inactive; Activity [27]: Active

More lines, main results first:

GI50 [1] [nM] | GI50 [3] [nM] | GI50 [4] [nM] | GI50 [10] [nM] | GI50 [11] [nM] | GI50 [12] [nM] | GI50 [14] [nM] | GI50 [15] [nM] | GI50 [16] [nM] | GI50 [17] [nM] | IC50 [18] [nM] | GI50 [19] [nM] | MIC [20] [µM] | Compound | GI50 [2] [nM] | GI50 [5] [nM] | GI50 [6] [nM] | GI50 [7] [nM] | GI50 [8] [nM] | GI50 [9] [nM] | GI50 [13] [nM] | also measured
584 | 309 | 180 | 438 | 301 | 581 | 356 | 1740 | 156 | 425 | 2200 | 168 | 0.25 (≈ 0.157 µg/mL) | COc1ccccc1CNCCCN1C(=O)c2ccc3c4c(ccc(c24)C1=O)C(=O)N(CCCNCCCCNCCCN)C3=O | 340 | 241 | 426 | 664 | 364 | 1400 | 579 | –
5210 | 3360 | 5620 | 3680 | 2780 | 3450 | 2990 | 4270 | 813 | 2770 | – | 1380 | – | CNCCCNCCCCNCCCN1C(=O)c2ccc3c4c(ccc(c24)C1=O)C(=O)N(CCCNCc1ccccc1OC)C3=O | 2750 | 939 | 2040 | 2330 | 711 | – | 3790 | –
